7 molecules from ChEMBL document CHEMBL4390648, “Chemical synthesis, crystal structure, versatile evaluation of their biological activities and molecular simulations of novel pyrithiobac derivatives” (Eur J Med Chem, 2019) can be followed below.

By MIC is commonly meant the smallest concentration in the dilution series that meets the test's criterion for growth inhibition. Low values mean inhibition by little substance, high ones a need for much substance. Usually inhibition stands for the percentage by which the read-out fell short of the control.

Structures are written as SMILES. Values after ≈ are worked out from the molar mass of the structure shown.

The test system of assay [1] is Candida albicans. As to the kind of experiment: Antifungal activity against Candida albicans isolate 17 grown in RPMI 1640 medium incubated for 24 hrs by microdilution method. The assay is classed as functional. Particulars: isolate 17, 24 h. An outline of the steps: (§1)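 C. albicans standard strain SC5314 and clinical isolates g5 and 17# tested by broth microdilution in YNB or RPMI 1640 medium. Plates incubated at 35 °C for up to 72 h, with visual readings taken at 24 h. MIC taken as the lowest concentration preventing visible growth.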
Background: In broth dilution the organism is exposed to a series of concentrations in liquid medium.

Assay [2] deals with Candida albicans. As to the kind of experiment: Antifungal activity against Candida albicans SC5314 grown in RPMI 1640 medium incubated for 24 hrs by microdilution method. The assay is classed as functional. The settings on record: SC5314, 24 h. An outline of the steps: as §1
The subject of assay [3] is Candida albicans. In words: Inhibition of Candida albicans AHAS catalytic subunit at 10 uM using pyruvate as substrate measured after 30 mins by colorimetric method relative to control. An outline of the steps:
(§2)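 Colorimetric assay in 50 mM potassium phosphate pH 7.0 with 50 mM pyruvate, 1 mM thiamine diphosphate, 10 mM MgCl2 and 10 μM FAD. Incubated 30 min at 37 °C for plant AHAS and 30 °C for fungal AHAS. Acetolactate formed was then quantified.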

For assay [4], the system named is Candida albicans. In words: Inhibition of Candida albicans AHAS catalytic subunit at 100 uM using pyruvate as substrate measured after 30 mins by colorimetric method relative to control. In outline:
as §2

For assay [5], the system named is Candida albicans. As to the kind of experiment: Antifungal activity against Candida albicans isolate g5 grown in RPMI 1640 medium incubated for 24 hrs by microdilution method. Format: functional. The settings on record: isolate g5, 24 h. In outline:
as §1

In assay [6] the test system is Candida albicans. As to the kind of experiment: Antifungal activity against Candida albicans SC5314 grown in YNB medium incubated for 24 hrs by microdilution method. Particulars: SC5314, 24 h. Format: functional. In outline:
as §1

For assay [7], the system named is Candida albicans. As to the kind of experiment: Antifungal activity against Candida albicans isolate 17 grown in YNB medium incubated for 24 hrs by microdilution method. The assay is classed as functional. The settings on record: isolate 17, 24 h. An outline of the steps:
as §1

Assay [8] deals with Candida albicans. As to the kind of experiment: Antifungal activity against Candida albicans isolate g5 grown in YNB medium incubated for 24 hrs by microdilution method. The assay is classed as functional. The settings on record: isolate g5, 24 h. An outline of the steps:
as §1

Assay [9] relates to Arabidopsis thaliana. In words: Inhibition of Arabidopsis thaliana AHAS catalytic subunit using pyruvate as substrate at 100 uM measured after 30 mins by colorimetric method relative to control. In outline:
as §2

Assay [10] relates to Arabidopsis thaliana. In words: Inhibition of Arabidopsis thaliana AHAS catalytic subunit using pyruvate as substrate at 10 uM measured after 30 mins by colorimetric method relative to control. An outline of the steps: as §2
For assay [11], the system named is Brassica rapa subsp. oleifera. In words: Herbicidal activity against Brassica campestris L assessed as inhibition of rape root growth at 100 mg/l root growth incubated for 48 hrs relative to control. Format: functional. An outline of the steps: (§3)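 Rape seeds soaked in distilled water for 4 h, then placed on filter paper wetted with inhibitor solution, 15 seeds per 6-cm dish. Germinated in the dark at 28 °C for 48 h. Mean length of 10 roots per plate measured.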

Assay [12] concerns Brassica rapa subsp. oleifera. In words: Herbicidal activity against Brassica campestris L assessed as inhibition of rape root growth at 10 mg/l root growth incubated for 48 hrs relative to control. Format: functional. An outline of the steps:
as §3

Assay [13] has as its system Severe acute respiratory syndrome-related coronavirus. As to the kind of experiment: Inhibition of SARS coronavirus M protease using AVLQSGFRKK as substrate at 20 uM by FRET assay relative to control. An outline of the steps:
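Purified SARS-CoV Mpro assayed by FRET. Protein, compound and substrate were preheated at 37 °C and oscillated. Fluorescence (ex 320/em 405 nm) was read every 5 s for 200 reads.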

For `COc1nc(OC)nc(Sc2ccc(C(=O)O)cc2C(=O)O)n1`, the minimal inhibitory concentration (MIC) in the assay on Candida albicans [1], with Candida albicans [2], against Candida albicans [5], against Candida albicans [6], with Candida albicans [7] and in the assay with Candida albicans [8] was more than 100 µg/mL each time. The inhibition in the assay on Candida albicans [3] is 15.6%; in the assay with Candida albicans [4], 58.7%; in the assay on Arabidopsis thaliana [9] it was 81.7%; in the assay with Arabidopsis thaliana [10], 73.3%; in [13], 0%. For the same molecule, the entries for the “inhibition (INH)” value in assay [11] and in [12] were 20.3% and 8%, respectively.

Regarding `COc1nc(OC)nc(Sc2ccc(C(F)(F)F)cc2C#N)n1`, the MIC in the assay with Candida albicans [1], in the assay with Candida albicans [2], against Candida albicans [5], against Candida albicans [6], with Candida albicans [7] and in the assay on Candida albicans [8] was more than 100 µg/mL throughout. In addition, the inhibition was found to be 0% in the assay on Candida albicans [3]; 12% in the assay on Candida albicans [4]; 15% in the assay on Arabidopsis thaliana [9]; 11.5% in the assay on Arabidopsis thaliana [10]; 0% in assay [13]. Moreover, the “inhibition (INH)” value in [11] is reported as 8.5%; in assay [12], 0%.

On to `CCOc1ccccc1OS(=O)(=O)NC(=O)Nc1nc(OC)cc(OC)n1` [ETHOXYSULFURON], for which the minimum inhibitory concentration (MIC) in the assay with Candida albicans [1] was determined as 50 µg/mL (≈ 126 µM); against Candida albicans [2], 25 µg/mL (≈ 62.8 µM); in the assay on Candida albicans [5] it was 25 µg/mL (≈ 62.8 µM); against Candida albicans [6], 0.39 µg/mL (≈ 0.979 µM); with Candida albicans [7], 0.39 µg/mL (≈ 0.979 µM); against Candida albicans [8] it was 0.39 µg/mL (≈ 0.979 µM). In addition, the inhibition in the assay on Candida albicans [3] worked out at 96.8%; in the assay on Candida albicans [4], 98.7%.

For `COc1cc(OC)nc(Sc2cc(C(F)(F)F)ccc2C(=O)O)n1`, the minimal inhibitory concentration (MIC) against Candida albicans [1], against Candida albicans [2], in the assay on Candida albicans [5], in the assay with Candida albicans [6], with Candida albicans [7] and with Candida albicans [8] was more than 100 µg/mL each time. Moreover, the inhibition worked out at 0% with Candida albicans [3]; 31.2% in the assay with Candida albicans [4]; 85.5% in the assay on Arabidopsis thaliana [9]; 51.8% in the assay with Arabidopsis thaliana [10]; 0% in [13]. The results for the “inhibition (INH)” value in assay [11] and in assay [12] were 50% and 24.6%, respectively.

For the molecule `COc1cc(OC)nc(Sc2ccc(C#N)c(C(F)(F)F)c2)n1`, the minimum inhibitory concentration (MIC) in the assay with Candida albicans [1], in the assay on Candida albicans [2], against Candida albicans [5], against Candida albicans [6], in the assay with Candida albicans [7] and with Candida albicans [8] was more than 100 µg/mL each time. Also, the inhibition in the assay with Candida albicans [3] was 18.6%; in the assay on Candida albicans [4], 51.4%; in the assay on Arabidopsis thaliana [9] it was 86.2%; with Arabidopsis thaliana [10], 51.2%; in [13], 85%. For the same molecule, the results for the “inhibition (INH)” value in assay [11] and in assay [12] were 33.5% and 4.7%, respectively.

Regarding `COc1cc(OC)nc(Sc2ccc(C(=O)O)cc2C(=O)O)n1`, the minimal inhibitory concentration (MIC) against Candida albicans [1], in the assay on Candida albicans [2], in the assay on Candida albicans [5], in the assay on Candida albicans [6], in the assay with Candida albicans [7] and against Candida albicans [8] was more than 100 µg/mL each time. The inhibition is 8% with Candida albicans [3]; 24% with Candida albicans [4]; 20% in the assay with Arabidopsis thaliana [9]; 5% in the assay on Arabidopsis thaliana [10]; 0% in assay [13]. The “inhibition (INH)” value in assay [11] and in [12] was 0% throughout.

Regarding `COc1nc(OC)nc(Sc2ccc(C#N)cc2C(F)(F)F)n1`, the minimal inhibitory concentration (MIC) in the assay with Candida albicans [1], in the assay on Candida albicans [2], with Candida albicans [5], against Candida albicans [6], in the assay on Candida albicans [7] and in the assay on Candida albicans [8] was more than 100 µg/mL throughout. In addition, the inhibition with Candida albicans [3] was 10.5%; in the assay with Candida albicans [4], 22%; with Arabidopsis thaliana [9], 10%; in the assay with Arabidopsis thaliana [10], 0%; in assay [13], 18%. The figures for the “inhibition (INH)” value in assay [11] and in assay [12] were 5% and 0%, respectively.
